Assay results collected from several papers.
Each line is one published result; the experiments were not run side by side.
Target: Serine/threonine-protein kinase 32A (STK32A, Homo sapiens, UniProt Q8WU08)

COc1ccc2c(c1)O[C@H](c1ccc(OC)c(OC)c1)C[C@@H]2NC(=O)C1(c2ccc3c(c2)OC(F)(F)O3)CC1  remaining binding (cell-free assay, competition with immobilised ligand; 1 µM): 100%
Cc1cnc(Nc2ccc(C(=O)N3CCC(N4CCCC4)CC3)cc2)nc1-c1cc2ccccc2s1  remaining binding (binding, competition with immobilised ligand; 1 µM): 79%
C[C@@H]1CCN(c2nccc(-c3cnn4ncccc34)n2)C1  remaining binding (binding; 1 µM): 71%
CCN1CCN(Cc2ccc(C(=O)Nc3ccc(C)c(Oc4ccc5c(c4)CC(=O)N5)c3)cc2C(F)(F)F)CC1  remaining binding (binding, competition with immobilised ligand; 1 µM): 100%
c1cnn2ncc(-c3ccnc(N4CCC45COC5)n3)c2c1  remaining binding (binding; 1 µM): 58%
N#Cc1ccc(Nc2ccc3[nH]c(=O)[nH]c3c2)c(Cl)c1  remaining binding (binding, competition with immobilised ligand; 1 µM): 81%
COc1ncc2cc3ccccc3nc2c1C#N  remaining binding (binding, competition with immobilised ligand; 5 µM): 100%
CN([C@@H]1CCc2c(CC(=O)O)c3cc(S(C)(=O)=O)ccc3n2C1)S(=O)(=O)c1ccc(F)cc1  remaining binding (cell-free assay, competition with immobilised ligand; 1 µM): 100%
CN(CCCC(F)(F)F)c1nccc(-c2cnn3ncccc23)n1  remaining binding (binding; 1 µM): 100%
O=C(c1ccc(Nc2nccc(-c3cc4ccccc4s3)n2)cc1)N1CCC(N2CCCC2)CC1  remaining binding (binding, competition with immobilised ligand; 1 µM): 100%
CC(=O)Nc1c(C(C)=O)c(=O)n(C)c2nc(-c3ccc(Cl)cc3Cl)c(-c3ccc(Cl)cc3)cc12  remaining binding (cell-free assay, competition with immobilised ligand; 1 µM): 82%
O=C(NCC1CCOCC1)c1n[nH]cc1NC(=O)c1c(F)cccc1F  remaining binding (binding, competition with immobilised ligand; 1 µM): 88%
O=C(c1ccc(Nc2ncc(Cl)c(-c3ccc(Cl)s3)n2)cc1)N1CCC(N2CCCC2)CC1  remaining binding (binding, competition with immobilised ligand; 1 µM): 70%
Cc1c(NC(=O)c2cc(C(N)=O)nc3cc(F)ccc23)c(C(F)(F)F)nn1Cc1ccc(C(C)(C)C)cc1  remaining binding (cell-free assay, competition with immobilised ligand; 1 µM): 100%
CN(C)c1nccc(-c2cnn3ncccc23)n1  remaining binding (binding; 1 µM): 81%
CNC(=O)[C@@H]1CC[C@@H](n2c(-c3ccc4cnccc4c3)nc3ccc(C(=O)NCc4cccc(C(N)=O)c4)cc32)C1  remaining binding (binding, competition with immobilised ligand; 1 µM): 100%
N[C@@H]1CCN(c2nccc(-c3cnn4ncccc34)n2)C1  remaining binding (binding; 1 µM): 98%
CCC(=O)N[C@H]1CC[C@@H](C(=O)N(C)c2ccc(-c3nc4ccccc4o3)cc2)C1  remaining binding (cell-free assay, competition with immobilised ligand; 1 µM): 98%
F[C@@H]1CCN(c2nccc(-c3cnn4ncccc34)n2)C1  remaining binding (binding; 1 µM): 100%
FC(F)(F)Oc1cccc(-c2cnc3ccc(-c4ccncc4)nn23)c1  remaining binding (binding, competition with immobilised ligand; 5 µM): 75%
CC1CCCN1c1nccc(-c2cnn3ncccc23)n1 (stereo not shown)  remaining binding (binding; 1 µM): 100%
CCCOc1ccc([C@@H]2[C@@H](C(=O)O)[C@H](c3ccc4c(c3)OCO4)CN2CC(=O)Nc2c(CC)cccc2CC)cc1  remaining binding (cell-free assay, competition with immobilised ligand; 1 µM): 85%
